Here are results for nine molecules from ChEMBL document CHEMBL1140468, “Design, synthesis and biological evaluation of substituted dioxodibenzothiazepines and dibenzocycloheptanes as farnesyltransferase inhibitors” (Bioorg Med Chem Lett, 2007).

pIC50: −log10 of the molar value.

In assay [1] the target is Protein farnesyltransferase (Homo sapiens, UniProt P49354+P49356). Nature of the assay: Inhibition of FTase by fluorescence spectrometry technique. The assay is classed as protein-complex assay.
The subject of assay [2] is DU-145. Description: Antiproliferative activity against DU145 cells by colorimetric MTT assay. The assay is classed as functional, cell-based. To be noted: Homo sapiens. The procedure, abridged: (§1)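 Proliferation of the human tumour lines DU145, PC-3 and MCF-7 was read out by colorimetric MTT assay. Values come from at least three independent determinations, with standard deviation below 10%.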

In another assay the test system is PC-3. Description: Antiproliferative activity against PC3 cells by colorimetric MTT assay. The assay is classed as functional, cell-based. To be noted: Homo sapiens. The procedure, abridged: as §1
In a further assay the test system is MCF7. Description: Antiproliferative activity against MCF7 cells by colorimetric MTT assay. The assay is classed as functional, cell-based. To be noted: Homo sapiens. The procedure, abridged: as §1
Assay [3] relates to L1210. Nature of the assay: Antiproliferative activity against L1210 cells by cell numeration. To be noted: Mus musculus.
Assay [4] relates to L1210. Nature of the assay: Antiproliferative activity against L1210 cells by cell numeration at 10 uM. To be noted: Mus musculus.
Assay [5] deals with DU-145. Description: Antiproliferative activity against DU145 cells by colorimetric MTT assay at 100 uM. It counts as functional. To be noted: Homo sapiens.

As to `CN1c2ccccc2C(N2CCCN(Cc3cncn3Cc3ccc(C#N)cc3)CC2)c2ccccc2S1(=O)=O` (centres undefined), the pIC50 was 7.35 in assay [1]; 4.22 with DU-145 [2]; 4.30 with PC-3; 4.32 in the assay with MCF7; 5.32 in the assay with L1210 [3].

For `N#Cc1ccc(Cn2cncc2CN[C@H](CC(=O)N[C@@H](Cc2ccccc2)C(N)=O)Cc2ccccc2)cc1`, the pIC50 in assay [1] is 7.55; in the assay on DU-145 [2], < 4.00; in the assay with PC-3 it was < 4.00; with MCF7, < 4.00. In the assay on L1210 [4], this molecule gave an inhibition at 10 µM of 41%.

For `COC(=O)[C@H](Cc1ccccc1)N(C(=O)c1ccccc1)C1CCN(Cc2cncn2Cc2ccc(C#N)cc2)CC1`, the pIC50 in assay [1] was 7.66; in the assay with L1210 [3], 5.31.

For the molecule `CCCCN1c2ccccc2C(N2CCCN(Cc3cncn3Cc3ccc(C#N)cc3)CC2)c2ccccc2S1(=O)=O` (centres undefined), the pIC50 in assay [1] was 7.37; with DU-145 [2], 4.00; with MCF7 it was 4.18; with L1210 [3], 5.52.

For the molecule `N#Cc1ccc(Cn2cncc2CN2CCN(C3c4ccccc4CCc4ccccc43)CC2)cc1`, the pIC50 was 6.51 in assay [1]; 5.02 in the assay with DU-145 [2]; 4.94 in the assay on PC-3; 4.35 in the assay with MCF7; 5.31 in the assay on L1210 [3].

For the molecule `N#Cc1ccc(Cn2cncc2CN2CCCN(C3c4ccccc4N(CCCN4CCOCC4)S(=O)(=O)c4ccccc43)CC2)cc1` (centres undefined), the pIC50 in assay [1] is 7.76; in the assay with DU-145 [2], 4.32; in the assay with PC-3, 4.56; in the assay on MCF7 it was 4.48; in the assay with L1210 [3], 5.34.

On to `N#Cc1ccc(Cn2cncc2CN2CCCN(C3c4ccccc4CCc4ccccc43)CC2)cc1`, for which the pIC50 in assay [1] is 6.55; in the assay on DU-145 [2], 4.29; in the assay on MCF7, 4.39. For the same molecule, the inhibition at 10 µM in the assay with L1210 [4] was 34%.

As for `CCCN1c2ccccc2C(N2CCCN(Cc3cncn3Cc3ccc(C#N)cc3)CC2)c2ccccc2S1(=O)=O` (centres undefined), the negative-log IC50 (pIC50) in assay [1] was 7.33; in the assay on PC-3, 4.47; in the assay with L1210 [3], 5.40. Besides, the inhibition at 100 µM in the assay with DU-145 [5] turned out to be 38%.

As to `CN1c2ccccc2C(N2CCN(Cc3cncn3Cc3ccc(C#N)cc3)CC2)c2ccccc2S1(=O)=O` (centres undefined), the pIC50 in assay [1] was 7.35; in the assay on DU-145 [2] it was 4.00; in the assay with PC-3, 4.16; in the assay with MCF7, 4.12; in the assay with L1210 [3], 5.41.
